Each block holds one compound with its values, some of them ahead of it. Calls of active or inactive are those of the source. No cut-off for these calls is given here.
Experiments:
[1] = molecular target: T1, Nuclear factor erythroid 2-related factor 2 (Rattus norvegicus) (UniProt O54968); assay: Induction of NRF2 activation in rat H42E cells expressing ARE8L assessed as increase in reporter transgene activity after 24 hrs by luminescence assay; format: cell-based
T1 sequence (whole entry): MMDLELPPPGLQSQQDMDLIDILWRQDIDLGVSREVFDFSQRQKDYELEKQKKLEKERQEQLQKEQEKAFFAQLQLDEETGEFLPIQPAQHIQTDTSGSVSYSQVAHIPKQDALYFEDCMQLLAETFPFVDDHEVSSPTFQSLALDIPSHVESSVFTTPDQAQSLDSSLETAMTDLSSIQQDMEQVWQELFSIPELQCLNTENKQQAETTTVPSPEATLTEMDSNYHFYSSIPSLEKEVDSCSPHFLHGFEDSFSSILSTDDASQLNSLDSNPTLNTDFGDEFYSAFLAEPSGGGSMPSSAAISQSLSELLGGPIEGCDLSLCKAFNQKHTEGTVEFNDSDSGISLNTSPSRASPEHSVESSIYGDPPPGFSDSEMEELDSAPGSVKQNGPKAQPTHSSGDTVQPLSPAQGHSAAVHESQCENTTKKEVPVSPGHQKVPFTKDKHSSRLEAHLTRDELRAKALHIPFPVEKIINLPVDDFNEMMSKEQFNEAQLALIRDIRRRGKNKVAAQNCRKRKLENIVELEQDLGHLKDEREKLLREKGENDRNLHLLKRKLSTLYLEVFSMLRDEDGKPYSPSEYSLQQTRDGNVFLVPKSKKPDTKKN
How it was run: (§1)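 Reporter cells (H4IIE-ARE8L) exposed 24 h to compounds at 0.5% DMSO. Cells washed in PBS, then given 150 µg/mL D-luciferin in PBS for 5 min before reading luminescence. Signal normalised to vehicle-treated cells. The concentration giving a 2-fold rise in reporter activity (CD) was taken from the concentration-response data. Mean ± S.D., n=4.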

[2] = molecular target: T1, Nuclear factor erythroid 2-related factor 2 (Rattus norvegicus); assay: Induction of NRF2 activation in rat H42E cells expressing ARE8L assessed as reporter transgene activity after 24 hrs by luminescence assay; format: cell-based; how it was run: as §1
[3] = molecular target: Kelch-like ECH-associated protein 1 (Mus musculus) (UniProt Q9Z2X8); assay: Binding affinity to recombinant mouse poly His-tagged Keap1 expressed in Escherichia coli assessed as chemical modification of Cys-288 residue incubated up to 24 hrs by LC-MS/MS analysis
How it was run: (§2)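 Recombinant His-tagged protein (human GSTP1 or mouse Keap1) purified by nickel affinity and incubated on-bead with the stated molar excess of compound for up to 24 h, pH 8.4, 37 °C. Free cysteines capped with 55 mM iodoacetamide for 15 min, trypsin digest overnight at 37 °C, LC-MS/MS detection of adduct mass shifts on peptide y/b ions.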

[4] = molecular target: Kelch-like ECH-associated protein 1 (Mus musculus) (UniProt Q9Z2X8); assay: Binding affinity to recombinant mouse poly His-tagged Keap1 expressed in Escherichia coli assessed as chemical modification of Cys-257 residue incubated up to 24 hrs by LC-MS/MS analysis; how it was run: as §2
[5] = molecular target: T1, Nuclear factor erythroid 2-related factor 2 (Rattus norvegicus); assay: Stabilization of NRF2 in rat H42E cells expressing ARE8L at 0.01 to 30 nM after 1 hr by Western blot analysis; format: cell-based
How it was run: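 H4IIE-ARE8L cells exposed 1 h to the compound. Nrf2 protein accumulation detected by immunoblot. DMSO (0.5%) served as negative control and MG132 (10 μM) as positive control. Representative of n=3 independent experiments.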

[6] = molecular target: Kelch-like ECH-associated protein 1 (Mus musculus) (UniProt Q9Z2X8); assay: Binding affinity to recombinant mouse poly His-tagged Keap1 expressed in Escherichia coli assessed as chemical modification of Cys-613 residue incubated up to 24 hrs by LC-MS/MS analysis; how it was run: as §2
[7] = molecular target: Kelch-like ECH-associated protein 1 (Mus musculus) (UniProt Q9Z2X8); assay: Binding affinity to recombinant mouse poly His-tagged Keap1 expressed in Escherichia coli assessed as chemical modification of Cys-434 residue incubated up to 24 hrs by LC-MS/MS analysis; how it was run: as §2
[8] = molecular target: Glutathione S-transferase P (Homo sapiens) (UniProt P09211); assay: Binding affinity to recombinant human poly His-tagged GSTP1 expressed in Escherichia coli assessed as chemical modification at Cys-47 at 10:1 compound:protein molar ratio after 1 hr by LC-MS/MS analysis; how it was run: as §2
[9] = Thiol reactivity using N-acetyl cysteine assessed as chemical shifts at 25 degC by NMR spectroscopy
[10] = molecular target: Kelch-like ECH-associated protein 1 (Mus musculus) (UniProt Q9Z2X8); assay: Binding affinity to recombinant mouse poly His-tagged Keap1 expressed in Escherichia coli assessed as chemical modification of Cys-489 residue incubated up to 24 hrs by LC-MS/MS analysis; how it was run: as §2
[11] = Cytotoxicity against rat H42E cells expressing ARE8L assessed as cellular ATP level after 24 hrs by Celltiter-Glo luminescent cell viability assay; format: cell-based
How it was run: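 H4IIE-ARE8L rat hepatoma cells grown in DMEM with 10% FBS, glutamine, HEPES and non-essential amino acids, and exposed 24 h to compounds at 0.5% DMSO. Cellular ATP measured by CellTiter-Glo luminescence and expressed relative to vehicle. Mean ± S.D., n=4.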

[12] = molecular target: Kelch-like ECH-associated protein 1 (Mus musculus) (UniProt Q9Z2X8); assay: Binding affinity to recombinant mouse poly His-tagged Keap1 expressed in Escherichia coli assessed as chemical modification of Cys-273 residue incubated up to 24 hrs by LC-MS/MS analysis; how it was run: as §2
[13] = Thiol reactivity using beta-mercaptoethanol assessed as chemical shifts at 25 degC by NMR spectroscopy
[14] = Thiol reactivity using beta-mercaptoethanol assessed as chemical shifts in presence of triethylamine at 25 degC by NMR spectroscopy
[15] = molecular target: Kelch-like ECH-associated protein 1 (Mus musculus) (UniProt Q9Z2X8); assay: Binding affinity to mouse V5-tagged Keap1 expressed in HEK293T cells assessed as chemical modification of Cys-288 residue at 100 uM incubated for by LC-MS/MS analysis; format: cell-based; settings: HEK-293T
How it was run: (§3)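 Mouse Keap1-V5 expressed ectopically in HEK293T cells; cells exposed to 100 µM compound for 1 h. Keap1-V5 immunopurified from lysates, free cysteines capped with iodoacetamide, trypsin-digested overnight at 37 °C, then LC-MS/MS. Modification frequency per cysteine from n=4 independent experiments.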

[16] = molecular target: Kelch-like ECH-associated protein 1 (Mus musculus) (UniProt Q9Z2X8); assay: Binding affinity to mouse V5-tagged Keap1 expressed in HEK293T cells assessed as chemical modification of Cys-489 residue at 100 uM incubated for by LC-MS/MS analysis; format: cell-based; settings: HEK-293T; how it was run: as §3
[17] = molecular target: Glutathione S-transferase P (Homo sapiens) (UniProt P09211); assay: Binding affinity to recombinant human poly His-tagged GSTP1 expressed in Escherichia coli assessed as chemical modification at Cys-47 at 100:1 compound:protein molar ratio after 24 hrs by LC-MS/MS analysis; how it was run: as §2
[18] = molecular target: Kelch-like ECH-associated protein 1 (Mus musculus) (UniProt Q9Z2X8); assay: Binding affinity to mouse V5-tagged Keap1 expressed in HEK293T cells assessed as chemical modification of Cys-434 residue at 100 uM incubated for by LC-MS/MS analysis; format: cell-based; settings: HEK-293T; how it was run: as §3
[19] = molecular target: Kelch-like ECH-associated protein 1 (Mus musculus) (UniProt Q9Z2X8); assay: Binding affinity to mouse V5-tagged Keap1 expressed in HEK293T cells assessed as chemical modification of Cys-257 residue at 100 uM incubated for by LC-MS/MS analysis; format: cell-based; settings: HEK-293T; how it was run: as §3
[20] = molecular target: Glutathione S-transferase P (Homo sapiens) (UniProt P09211); assay: Binding affinity to recombinant human poly His-tagged GSTP1 expressed in Escherichia coli assessed as chemical modification of Cys-47 residue at 1:1 compound:protein molar ratio after 24 hrs by LC-MS/MS analysis in presence of methyl 2-cyano-3,12-dioxooleana-1,9(11)-dien-28-oate
How it was run: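 Competition format. His-tagged human GSTP1 was held on-bead at pH 8.4, 37 °C and pre-incubated 1 h with molar excesses of the competitor. The probe was then added at 1:1 molar ratio for another 24 h, with the competitor kept in the buffer. Cysteines capped with iodoacetamide, followed by tryptic digestion and LC-MS/MS of Cys-47 modification.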

[21] = molecular target: Kelch-like ECH-associated protein 1 (Mus musculus) (UniProt Q9Z2X8); assay: Binding affinity to mouse V5-tagged Keap1 expressed in HEK293T cells assessed as chemical modification of Cys-273 residue at 100 uM incubated for by LC-MS/MS analysis; format: cell-based; settings: HEK-293T; how it was run: as §3

Glutathione S-transferase P (Homo sapiens), sequence (P09211 2-210 limits assumed): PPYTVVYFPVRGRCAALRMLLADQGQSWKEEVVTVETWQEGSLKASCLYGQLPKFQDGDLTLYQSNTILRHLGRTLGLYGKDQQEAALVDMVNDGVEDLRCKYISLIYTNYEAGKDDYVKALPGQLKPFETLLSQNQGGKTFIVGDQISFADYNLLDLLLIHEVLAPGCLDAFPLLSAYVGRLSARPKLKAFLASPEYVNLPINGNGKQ
Kelch-like ECH-associated protein 1 (Mus musculus), sequence (Q9Z2X8 whole entry): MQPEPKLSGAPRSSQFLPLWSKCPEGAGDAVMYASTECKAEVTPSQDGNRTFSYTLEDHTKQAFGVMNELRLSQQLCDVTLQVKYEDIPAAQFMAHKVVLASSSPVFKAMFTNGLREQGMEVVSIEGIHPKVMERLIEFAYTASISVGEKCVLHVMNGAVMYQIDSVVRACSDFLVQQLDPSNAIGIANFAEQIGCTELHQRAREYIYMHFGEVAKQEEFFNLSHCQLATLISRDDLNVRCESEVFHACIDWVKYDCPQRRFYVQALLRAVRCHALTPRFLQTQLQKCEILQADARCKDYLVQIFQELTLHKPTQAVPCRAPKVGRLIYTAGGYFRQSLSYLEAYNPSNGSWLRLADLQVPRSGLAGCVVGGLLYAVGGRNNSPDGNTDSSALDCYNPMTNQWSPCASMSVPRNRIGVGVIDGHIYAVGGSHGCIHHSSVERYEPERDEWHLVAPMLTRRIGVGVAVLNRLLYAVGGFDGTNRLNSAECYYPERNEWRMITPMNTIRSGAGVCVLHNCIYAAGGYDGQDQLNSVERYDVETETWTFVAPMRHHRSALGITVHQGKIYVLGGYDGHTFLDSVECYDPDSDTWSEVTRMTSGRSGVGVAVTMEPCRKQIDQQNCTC

Compound: COC(=O)[C@]12CCC(C)(C)C[C@H]1[C@H]1C(=O)C=C3[C@@]4(C)CC[C@H](OC(C)=O)C(C)(C)[C@@H]4CC[C@@]3(C)[C@]1(C)CC2
CD [2]: 17.6 µM

Compound: COC(=O)[C@]12CCC(C)(C)C[C@H]1[C@H]1C(=O)C=C3[C@@]4(C)C=CC(=O)C(C)(C)[C@@H]4CC[C@@]3(C)[C@]1(C)CC2
Activity [1]: Dose-dependent effect
CD [2]: 0.9 µM

Compound: COC(=O)[C@]12CCC(C)(C)C[C@H]1[C@H]1C(=O)C=C3[C@@]4(C)CCC(=O)C(C)(C)[C@@H]4CC[C@@]3(C)[C@]1(C)CC2
CD [2]: 1.2 µM

Now from value to compound, other results behind:

Activity [1]: Dose-dependent effect
CD [2]: 15.4 µM
Compound: COC(=O)[C@]12CCC(C)(C)C[C@H]1[C@H]1C(=O)C=C3[C@@]4(C)[C@H]5O[C@H]5C(=O)C(C)(C)[C@@H]4CC[C@@]3(C)[C@]1(C)CC2

Activity [3]: inactive
Activity [4]: inactive
Activity [5]: Active
Activity [6]: inactive
Activity [7]: inactive
Activity [8]: Active
Activity [10]: inactive
CD [2]: 0.0005 µM
Activity [12]: inactive
Compound: COC(=O)[C@]12CCC(C)(C)C[C@H]1[C@H]1C(=O)C=C3[C@@]4(C)C=C(C#N)C(=O)C(C)(C)[C@@H]4CC[C@@]3(C)[C@]1(C)CC2 [BARDOXOLONE METHYL]
Activity [9]: 5.81 ppm
IC50 [11]: 1400 nM
Activity [13]: 5.85 ppm

CD [2]: 0.009 µM
Compound: COC(=O)[C@]12CCC(C)(C)C[C@H]1[C@H]1C(=O)C=C3[C@@]4(C)CC(C#N)C(=O)C(C)(C)[C@@H]4CC[C@@]3(C)[C@]1(C)CC2 (some centres undefined)
Activity [14]: inactive
Activity [13]: inactive

Activity [15]: Active
Activity [16]: Active
Activity [3]: Dose-dependent effect
Activity [4]: Dose-dependent effect
Activity [6]: Dose-dependent effect
Activity [7]: Dose-dependent effect
Activity [17]: Active
Activity [18]: Active
Activity [19]: Active
Activity [10]: Dose-dependent effect
Activity [20]: inactive
Activity [21]: Active
CD [2]: 0.002 µM
Activity [12]: Dose-dependent effect
Compound: COC(=O)[C@]12CCC(C)(C)C[C@H]1[C@H]1C(=O)C=C3[C@@]4(C)[C@H]5O[C@@]5(C#N)C(=O)C(C)(C)[C@@H]4CC[C@@]3(C)[C@]1(C)CC2
Activity [14]: 5.15 ppm
Activity [9]: inactive
IC50 [11]: 4300 nM
Activity [13]: inactive

From ChEMBL document CHEMBL3785089, “Design and Synthesis of Irreversible Analogues of Bardoxolone Methyl for the Identification of Pharmacologically Relevant Targets and Interaction Sites” (J Med Chem, 2016)
